The full list was thinned out, with hits kept by preference.
Phagocytosis inh – inhibitors of macrophage phagocytosis, primary screen, imaging, J774A.1 cells, IgG beads | J774A.1 macrophage IgG-bead phagocytosis | inhibition, % at 5 µM | actives 0.07% (n = 110,000) | AID 1029, 2008;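 active = inhibition above the mean of the plate negative controls plus 5 SD, cut at about 13% in these data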;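 note: phagocytic index as fraction of beads internalized from green versus red external bead signal; plate controls were DMSO negative control for no effect and cytochalasin-D positive control for full effect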
Fibroblast inh – antiproliferative effect on LL 47 fibroblasts – human, LL 47 cells, CellTiter-Glo luminescence, primary screen. LL 47 human lung fibroblast viability, ATP luminescence; active compounds read low. viability, % at 10 µM. actives 1.1% (n = 85,000);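 active = viability at or below 50% in the single dose screen; inactive = viability above 50%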;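 note: compound exposure lasted 72 h before the ATP readout; 100% = median luminescence of untreated cell-only wells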
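Signal: luminescent ATP detection, CellTiter-Glo; assay system: LL 47 human lung fibroblasts; input: 1,150 cells/well; incubation: overnight cell rest, 72 h compound treatment at 37 °C; measure: % viability versus median cells-only luminescence; medium: IMEM growth medium with 15% fetal bovine serum; dosing: compound addition at 0.1% DMSO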
H69AR growth 86K – proliferation blockers of H69AR lung cancer cells, primary screen, cell-based, human, 86K library | viability, % at 10 µM | actives 6% (n = 85,000) | H69AR lung tumor viability, ATP luminescence, 72 h; active compounds read low | AID 598, 2007;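 active = viability at or below 40%; inactive = viability above 40%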;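 note: multidrug resistant small cell line overexpressing MRP-1 efflux transporter; 100% = mean luminescence of untreated control wells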
PTEN del growth – growth suppression of PTEN-null HCT116, primary screen, cell-based, CellTiter-Glo; HCT116 PTEN-null viability, 60 h; active compounds read low; viability, % at 10 µM; actives 1.2% (n = 140,000);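 active = viability at or below a set limit, 4 SD under the median of all tested compounds, cut at about 3.7% in these data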;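 note: PTEN knockout HCT116 line with beta catenin targeted HCT116 as companion control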
HCT116 bCat-KO – primary screen for growth suppressors in beta-catenin knockout HCT116 cells (colon tumor, human). HCT116 beta-catenin knockout viability, CellTiter-Glo, 60 h; active compounds read low. actives 1.5% (n = 140,000). viability, % at 10 µM. AID 818, 2007;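 active = viability at or under a set limit, the compound median less 4 SD, cut at about 6% in these data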;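 note: 0% = Hyamine 1622 control at 20 µM and 100% = untreated cell control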
HUVEC prolif 384 – inhibitors of HUVEC proliferation, primary screen, cell-based, 384-well; viability, % at 10 µM (by protocol); actives 1.1% (n = 86,000); CellTiter-Glo luminescence, 72 h; active compounds read low;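 active = viability at or below 30%; inactive = viability above 30%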;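 note: 100% = median luminescence of DMSO-only cell control wells on each plate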
Starred values were filed as active, the others as inactive; nt = no result given; [ ] = another dose, or the depositor's remark.

SMILES | Phagocytosis inh | Fibroblast inh | H69AR growth 86K | PTEN del growth | HCT116 bCat-KO | HUVEC prolif 384
Cc1ccc(-n2nc(C)c3c(C)c(CCC(=O)NCc4ccco4)c(C)nc32)cc1 | 0.0 | 99.6 | 42.4 | 67.6 | 78.3 | 86.8
O=C(c1ccccc1)c1nn(-c2ccc(Cl)cc2)c(=O)cc1C(F)(F)F | nt | nt | nt | 1.7* | 2.2* | nt
CCOC(=O)N1CCN(C(=O)CCn2c(=S)[nH]c3cc(OCC)c(OCC)cc3c2=O)CC1 | -0.1 | 103.8 | 77.3 | 112.7 | 103.5 | 97.5
COC(=O)c1ccccc1NC(=O)c1ccc(-c2cccc(Cl)c2)o1 | 0.4 | 86.2 | 12.3* | 22.2 | 23.9 | 51.9
O=C(CC(SCCO)c1ccc(F)cc1)c1ccco1 (centres undefined) | nt | nt | nt | 2.5* | 4.0* | nt
O=C(Nc1cccc(NC(=O)c2ccc(-c3ccc(Br)cc3)o2)c1)c1ccccc1 | 3.0 | 72.2 | 54.8 | 6.5 | 14.8 | 57.9
O=C1C=C(c2cccs2)C[C@H](c2ccccc2)[C@H]1n1nnc([N+](=O)[O-])n1 | -7.6 | nt | nt | 4.4 | 4.9* | nt
Cc1cc2ncn(/N=C/c3ccc([N+](=O)[O-])s3)c2cc1C | -7.5 | nt | nt | 1.2* | 1.5* | nt
CC(=O)C1=C(O)C(=O)N(CCCn2ccnc2)C1c1ccc(C)cc1 (centres undefined) | nt | nt | nt | 98.5 | 93.3 | nt
Cc1ccc(NC(=O)CC2C(=O)N(Cc3ccccc3)C(=S)N2NC(=O)c2ccccc2)c(C)c1 (centres undefined) | -7.6 | nt | nt | 76.9 | 79.7 | nt
CCOC(=O)c1ccc(NC(=O)CSc2nnc(-c3cccs3)n2CC)cc1 | -1.8 | 91.8 | 90.8 | 109.8 | 96.9 | 74.8
CC(C)Nc1ncnc2c1cnn2-c1ccccc1 | nt | 100.3 | 75.8 | 69.4 | 70.0 | 81.5
COc1ccc(-c2cnnc(N/N=C/c3ccc(O)c(O)c3)n2)cc1 | -5.5 | nt | nt | 2.9* | 4.5* | nt
CC(C)n1cc(/C=C2\NC(=O)N(c3cccc(Cl)c3)C2=O)c2ccccc21 | -0.1 | 89.0 | 15.3* | 26.3 | 30.1 | 64.8
CCN(CC)S(=O)(=O)c1ccc(-c2nnc(SCC(=O)N3CCc4ccccc43)o2)cc1 | -1.7 | 35.4* | 4.4* | nt | nt | 64.9
CCOC(=O)C(CC)n1nc(C)n2c(cc3occc32)c1=O (centres undefined) | nt | 97.5 | 94.5 | 100.1 | 97.6 | 97.5
CC(C)NC(=O)c1c2c(nc3ccccc13)CCCC2 | nt | 100.3 | 33.2* | 95.9 | 95.8 | 88.1
CCOC(=O)c1c(NC(=O)COc2cccc3c2CCN(CC)C3=O)sc2c1CCC2 | -2.4 | nt | nt | 78.2 | 83.5 | nt
CC(=O)C(C(C)=O)c1c(Cl)c(O)c(O)c2c(C(=O)c3ccccc3)coc12 | -0.4 | 47.4* | 1.6* | 66.1 | 62.3 | 65.5
COc1cccc(C(=O)NCC(=O)OCc2ccc(F)cc2Cl)c1 | -12.1 | nt | nt | 91.5 | 101.2 | nt
COC(=O)c1ccc2c(c1)C(C)(C)C(/C=C/c1ccccc1O)=[N+]2C | nt | nt | nt | 1.8* | 2.4* | nt
Cc1nc2ccccc2n1/N=C/c1ccc([N+](=O)[O-])s1 | -1.9 | nt | nt | 1.7* | 1.5* | nt
CCOC(=O)c1sc(NC(=S)NC(=O)C23CC4CC(CC(C4)C2)C3)cc1C | -3.3 | nt | nt | 86.2 | 89.9 | nt
Cc1cc(C)c2nc(N3CCC(C(=O)N4CCCC4)CC3)sc2c1 | 0.3 | 99.0 | 81.4 | 91.7 | 94.3 | 88.0
CN(Cc1ccccc1)S(=O)(=O)c1ccc(S(=O)(=O)N(Cc2ccc(F)cc2)C2CCCC2)cc1 | -0.5 | 99.4 | 32.0* | 87.8 | 84.5 | 87.0
SMILES | Phagocytosis inh | Fibroblast inh | H69AR growth 86K | PTEN del growth | HCT116 bCat-KO | HUVEC prolif 384
CCCCC(=O)Nc1cccc(NC(=S)NC(C)=O)c1 | -7.3 | nt | nt | 93.3 | 96.0 | nt
CC(C)COC(=O)c1ccc2c(c1O)C(=O)c1ccccc1C2=O | -1.0 | 75.5 | 44.6 | 26.4 | 37.6 | 10.2*
O=C1NC(=O)/C(=C\c2ccc(Oc3ccc([N+](=O)[O-])cn3)cc2)S1 | 0.2 | nt | nt | 86.9 | 84.9 | nt
Cc1ccc(-c2nn3c(C)nnc3s2)cc1NC(=O)c1ccc(-c2cccc(Cl)c2)o1 | 0.8 | 98.9 | 4.2* | 8.4 | 11.5 | 36.2
Cc1ccc(-c2nc3ccccc3c(C(=O)NCc3cccs3)c2C)cc1 | 0.1 | nt | nt | 66.2 | 79.4 | nt
Cc1cccc(/C=C(\c2nc3ccccc3[nH]2)S(=O)(=O)c2ccccc2)c1 | -8.7 | nt | nt | 0.9* | 1.9* | nt
Cc1cc(-c2csc(N)n2)c(C)n1CCc1ccccc1 | -0.3 | 88.5 | 39.5* | 95.1 | 92.9 | 42.5
CCC(=O)N1c2ccc(S(=O)(=O)CCC(=O)N3CCn4c3nc3ccccc34)cc2CC1C (centres undefined) | nt | 43.5* | 1.9* | 81.0 | 67.3 | 88.2
CCn1c2ccccc2c2cc(C3C(C#N)=C(N)Oc4n[nH]c(COC)c43)ccc21 (centres undefined) | -6.3 | 54.2 | 83.0 | 6.1 | 2.3* | 5.6*
CCc1nc(SCc2ccc(F)cc2)[nH]c(=O)c1C#N | nt | 100.1 | 96.0 | 99.2 | 92.3 | 90.6
Cc1nnc(C)n1/N=C/c1cc(Br)ccc1O | -3.1 | nt | nt | 58.5 | 44.6 | nt
COc1cccc(C2CC(=O)Nc3cc(OC)c(OC)c(OC)c32)c1OC (centres undefined) | 44.1*[artifact] | 102.0 | 91.1 | 74.0 | 91.4 | 93.1
COC(=O)[C@H]1C[C@@H]1[C@H](NC(=O)c1ccccc1)c1ccccc1 | nt | nt | nt | 97.1 | 91.9 | nt
CCOC(=O)c1ccccc1NS(=O)(=O)c1ccc(OCC)cc1 | 2.3 | 64.5 | 12.7* | 18.7 | 15.4 | 65.0
O=C(NCCN1CCOCC1)NC1(C(F)(F)F)Oc2ccc(Cl)cc2O1 (centres undefined) | -4.9 | nt | nt | 30.8 | 24.0 | nt
CCCCC(CC)Cn1c2nc3ccccc3nc2c2c(=N)oc(C)nc21 (centres undefined) | -5.4 | 75.0 | 90.4 | 2.5* | 4.5* | 2.5*
Cc1ccc(S(=O)(=O)CCc2nnc(N)s2)cc1 | nt | 110.8 | 84.1 | 105.8 | 96.1 | 109.6
COc1ccc(C(C[N+](=O)[O-])c2c(C)[nH]c3ccccc23)cc1OC (centres undefined) | -4.6 | nt | nt | 85.5 | 79.3 | nt
c1ccc(-c2noc(-c3cccc4ccccc34)n2)nc1 | 0.9 | 89.2 | 37.9* | 77.0 | 73.3 | 81.8
CCCC(=O)Nc1sc(C)c(C)c1C(=O)Nc1cccc(C)c1 | nt | nt | nt | 101.1 | 99.2 | nt
O=c1ccsn1Cc1ccccc1 | -1.8 | 8.6* | 1.3* | 5.0 | 1.3* | 83.2
Cc1nn(-c2ccccc2)c2[nH]c(=O)c(CNCCN3CCOCC3)cc12 | 2.9 | 101.1 | 99.2 | 103.0 | 108.1 | 94.8
CC1(C)CC(=O)C(C=Nc2ccc(O)cc2)=C(O)C1 | -1.0 | 87.5 | 54.0 | 92.0 | 96.0 | 93.8

Screening results (PubChem BioAssay)
